Results taken from ChEMBL document CHEMBL5537213, “Cytotoxicity of phosphoramidate, bis-amidate and cycloSal prodrug metabolites against tumour and normal cells” (RSC Med Chem, 2024).
Calls of active or inactive are those of the source. The calls are words filed in the database; no cut-off is given here.

Columns and labels:
[1] = system: GL261; assay: Antiproliferative activity against mouse GL261 cells transfected with luciferase gene assessed as reduction in cell index at 256 uM incubated for 72 hrs by xCELLigence real time cell analyser method; format: functional, cell-based
Summary of the method: (§1)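 Cells seeded on E16 xCELLigence plates (BxPC3 5 × 10^3/well; GL261-Luc and primary astrocytes 3 × 10^3/well), treated after 24 h in supplemented DMEM with 0.1% DMSO final. Impedance cell index read hourly for 72 h, normalised to control (100% viability). At least three independent experiments, two replicates each; ANOVA with Dunnett's test.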

[2] = system: BXPC-3; assay: Antiproliferative activity against human BXPC-3 cells assessed as reduction in cell index at 256 uM incubated for 72 hrs by xCELLigence real time cell analyser method; format: functional, cell-based; summary of the method: as §1
[3] = system: Astrocyte; assay: Cytotoxicity against mouse astrocyte cells assessed as reduction in cell viability at 256 uM incubated for 72 hrs by CyQUANT assay; format: toxicity, cell-based
Summary of the method: (§2)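 BxPC3 (5 × 10^3/well) or primary C57BL/6 male mouse astrocytes (>90% GFAP-positive; 3 × 10^3/well) treated 24 h after plating for 72 h, 0.1% DMSO final. Stained 1 h at 37 °C with CyQUANT Direct nucleic acid stain plus background suppressor in HBSS; whole-well fluorescence imaged (Ex 488/Em 520 nm), normalised to control. At least three experiments, at least four replicates each.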

[4] = system: BXPC-3; assay: Cytotoxicity against human BXPC-3 cells assessed as reduction in cell viability at 256 uM incubated for 72 hrs by CyQUANT assay; format: functional, cell-based; summary of the method: as §2
[5] = system: Astrocyte; assay: Cytotoxicity against mouse astrocyte cells assessed as reduction in cell index at 256 uM incubated for 72 hrs by xCELLigence real time cell analyser method relative to control; format: toxicity, cell-based; parameters: scale not given: the % may be the effect or the level left; summary of the method: as §1
[6] = system: GL261; assay: Induction of apoptosis in mouse GL261 cells transfected with luciferase gene assessed as increase in caspase 3/7 activation at 256 uM incubated for 72 hrs by laser scanning imaging analysis; format: functional, cell-based
Summary of the method: (§3)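 BxPC3 (5 × 10^3/well) or GL261-Luc (3 × 10^3/well) exposed 24 h post-plating for 72 h, 0.1% DMSO final. CellEvent caspase-3/7 green reagent 1 h at 37 °C; whole-well fluorescence imaged (Ex 488/Em 520 nm). Cells then fixed, permeabilised, blocked and stained with CellTag 700 (Ex 685/Em 720 nm); caspase signal normalised to cell number, expressed as fold over control. At least three experiments, at least four replicates each.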

[7] = system: BXPC-3; assay: Induction of apoptosis in human BXPC-3 cells assessed as increase in caspase 3/7 activation at 256 uM incubated for 72 hrs by laser scanning imaging analysis; format: functional, cell-based; summary of the method: as §3
[8] = system: GL261; assay: Antiproliferative activity against mouse GL261 cells transfected with luciferase gene assessed as reduction in ATP release at 256 uM incubated for 72 hrs in presence of D-luciferin by luminescence based SpectraMax M5 microplate reader analysis; format: functional, cell-based
Summary of the method: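 Luciferase-expressing GL261-Luc seeded at 3 × 10^3/well in DMEM with 10% FBS; 24 h later exposed to compounds with 0.1% DMSO final for 72 h. Medium replaced by D-luciferin 150 μg mL-1 in complete medium, 15 min at 37 °C; luminescence read on plate reader, normalised to control. At least three experiments, at least four replicates each.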

[9] = system: BXPC-3; assay: Cytotoxicity against human BXPC-3 cells assessed as reduction in cell viability at 128 uM incubated for 72 hrs by CyQUANT assay relative to control; format: functional
Summary of the method: (§4)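 BxPC3 (5 × 10^3/well) or primary astrocytes (3 × 10^3/well) were dosed 24 h after plating, in supplemented DMEM with 0.1% DMSO final, for 72 h. Stained 1 h at 37 °C with CyQUANT Direct nucleic acid stain plus background suppressor in HBSS. Whole-well fluorescence imaged (Ex 488/Em 520 nm) and normalised to control. ≥3 experiments, ≥4 replicates.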

[10] = system: GL261; assay: Antiproliferative activity against mouse GL261 cells transfected with luciferase gene assessed as reduction in ATP release at 128 uM incubated for 72 hrs in presence of D-luciferin by luminescence based SpectraMax M5 microplate reader analysis; format: functional; parameters: scale not given: the % may be the effect or the level left
Summary of the method: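 Luciferase-expressing GL261 cells were seeded at 3 × 10^3/well, then dosed 24 h later for 72 h in supplemented DMEM with 0.1% DMSO final. Medium was replaced with D-luciferin (150 µg/mL in complete medium) for 15 min at 37 °C, and luminescence was read on a plate reader and normalised to control. ≥3 experiments, ≥4 replicates.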

[11] = system: BXPC-3; assay: Induction of apoptosis in human BXPC-3 cells assessed as fold increase in caspase 3/7 activation at 128 uM incubated for 72 hrs by laser scanning imaging analysis; format: functional
Summary of the method: (§5)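 BxPC3 (5 × 10^3/well) or GL261-Luc (3 × 10^3/well) were dosed 24 h after seeding for 72 h (0.1% DMSO final). CellEvent caspase-3/7 reagent was added for 1 h at 37 °C and whole-well fluorescence imaged (Ex 488/Em 520 nm). Cells were then fixed, permeabilised, blocked and stained with CellTag 700 (Ex 685/Em 720 nm) for cell number. Signal per cell is given as fold over control. ≥3 experiments, ≥4 replicates.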

[12] = system: Astrocyte; assay: Cytotoxicity against mouse astrocyte cells assessed as reduction in cell index at 128 uM measured after 4 hrs by xCELLigence real time cell analyser method; format: toxicity, cell-based
Summary of the method: (§6)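 Real-time impedance: cells seeded on E16 plates (BxPC3 5 × 10^3/well; GL261-Luc and primary astrocytes 3 × 10^3/well), treated after 24 h in DMEM/10% FBS with 0.1% DMSO final. Cell index read hourly for 72 h and normalised to control (100% viability). At least three independent experiments, duplicates each; mean ± S.D.; ANOVA with Dunnett's test.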

[13] = system: Astrocyte; assay: Cytotoxicity against mouse astrocyte cells assessed as reduction in cell viability at 128 uM incubated for 72 hrs by CyQUANT assay; format: toxicity, cell-based; summary of the method: as §4
[14] = system: GL261; assay: Induction of apoptosis in mouse GL261 cells transfected with luciferase gene assessed as fold increase in caspase 3/7 activation at 128 uM incubated for 72 hrs by laser scanning imaging analysis; format: functional; summary of the method: as §3
[15] = system: BXPC-3; assay: Antiproliferative activity against human BXPC-3 cells assessed as reduction in cell index at 128 uM incubated for 72 hrs by xCELLigence real time cell analyser method relative to control; format: functional; parameters: scale not given: the % may be the effect or the level left; summary of the method: as §6
[16] = system: Astrocyte; assay: Cytotoxicity against mouse astrocyte cells assessed as reduction in cell index at 128 uM incubated for 72 hrs by xCELLigence real time cell analyser method relative to control; format: toxicity, cell-based; parameters: scale not given: the % may be the effect or the level left; summary of the method: as §6
[17] = system: BXPC-3; assay: Cytotoxicity against human BXPC-3 cells assessed as reduction in cell viability at 128 uM incubated for 72 hrs by CyQUANT assay; format: functional, cell-based; summary of the method: as §4
[18] = system: GL261; assay: Antiproliferative activity against mouse GL261 cells transfected with luciferase gene assessed as reduction in cell index at 128 uM incubated for 72 hrs by xCELLigence real time cell analyser method; format: functional, cell-based; summary of the method: as §6
[19] = system: BXPC-3; assay: Antiproliferative activity against human BXPC-3 cells assessed as reduction in cell index at 128 uM incubated for 72 hrs by xCELLigence real time cell analyser method; format: functional, cell-based; summary of the method: as §6
[20] = system: BXPC-3; assay: Induction of apoptosis in human BXPC-3 cells assessed as increase in caspase 3/7 activation at 128 uM incubated for 72 hrs by laser scanning imaging analysis; format: functional, cell-based; summary of the method: as §5
[21] = system: GL261; assay: Induction of apoptosis in mouse GL261 cells transfected with luciferase gene assessed as increase in caspase 3/7 activation at 128 uM incubated for 72 hrs by laser scanning imaging analysis; format: functional, cell-based; summary of the method: as §5

Row | Structure (SMILES) | Activity [1] | Activity [2] | Activity [3] [%] | Activity [4] | Activity [5] [%] | Activity [6] | Activity [7] | Activity [8] | Activity [9] [%] | Activity [10] | fold change (FC) [11] | Activity [12] | Activity [13] [%] | Activity [15] [%] | Activity [16] [%] | Activity [17] | Activity [18] | Activity [19] | Activity [20] | Activity [21] | further results
1 | CC(C)OC(=O)[C@H](C)N | inactive | inactive | 12 | inactive | 11 | inactive | inactive | inactive |  |  |  |  |  |  |  |  |  |  |  |  | 
2 | C[C@H](N)C(=O)OCc1ccccc1 | inactive | inactive | 8 | inactive | 11 | inactive | inactive | inactive |  |  |  |  |  |  |  |  |  |  |  |  | 
3 | Oc1cccc2ccccc12 [1-NAPHTHOL] |  |  |  |  |  |  |  |  | 53 | 53% | 2.2 | Toxic | 29 | 51 |  |  |  |  |  |  | fold change (FC) [14]: 2
4 | Oc1ccc2ccccc2c1 [BETANAPHTHOL] |  |  |  |  |  |  |  |  | 90 | 39% | 8.1 | Toxic | 29 | 94 | 46 |  |  |  |  |  | 
5 | Oc1ccccc1 [PHENOL] |  |  |  |  |  |  |  |  |  | inactive |  |  | 8 |  | 11 | inactive | inactive | inactive | inactive | inactive | 
6 | OCc1ccccc1O [SALICYL ALCOHOL] |  |  |  |  |  |  |  |  |  | inactive |  |  | 22 |  | 11 | inactive | inactive | inactive | inactive | inactive | 
